Experimental data taken from the EternaBench riboswitch data.

System: MS2 coat protein
Test: apparent Kd, MS2 coat protein; higher = weaker binding; RNA-MaP array; FMN 200 µM where present
How it was run: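 The apparent Kd comes from binding curves fitted cluster by cluster, filtered, and summarised as a median. Those curves followed SNAP-549-labelled MS2 coat protein from 0.7 or 1.5 nM, doubling to 3 µM, on Illumina sequencing-chip clusters where stalled E. coli RNA polymerase had transcribed the designs, without and then with constant ligand. The buffer was 100 mM Tris-HCl pH 7.5, 80 mM KCl, 4 mM MgCl2, BSA, DTT, yeast tRNA and Tween-20, and green signal was normalised to red-channel RNA signal and control-cluster median Fmax.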

[1] = designed as: OFF switch for flavin mononucleotide, no ligand
[2] = ligand present: flavin mononucleotide, designed as: OFF switch for flavin mononucleotide
[3] = designed as: ON switch for flavin mononucleotide, no ligand
[4] = ligand present: flavin mononucleotide, designed as: ON switch for flavin mononucleotide

Sequence	apparent Kd [1]	apparent Kd [2]	apparent Kd [3]	apparent Kd [4]
UCGACCGGAGGAUAUCACGUAAAGUACAUGAGGAUCACCCAUGUGUGAUGACUCGAGUCGUGAGAAGGCCGAUAUG	76.4 nM	172 nM	–	–
GCCAUCUCAUGAGGAUAUGCUCCCGUUUCGGGAGCAGAAGGCAUGUCAUAAGACAUGAGGAUCACCCAUGUAGUUAAGAUGGCA	–	–	286 nM	11.8 nM
GGUGGACAUGAGGAUCACCCAUGUGAGGAUAUCGGCUGGUACGUGUUGGCUGGCAUCUCGAGAAGGCACAUCGU	56.2 nM	135 nM	–	–
UGAUAACAUGUAGGAUAUCCAGCAUUGACCAUCGGAGAAGGACAUGAGGAUCACCCAUGUACCGAUACAAUGGAAUAAGGGAAU	15.5 nM	17.9 nM	–	–
CUCUAUCAUGUAGGAUAUGCGUGUCGAAGCUAUGCAGAAGGACAUGAGGAUCACCCAUGUCUUUCUGUCUGCGGACGGACAGGG	14.9 nM	18.2 nM	–	–
CCGGAAAUAGAGGAUAUCGUAUCGGAUACGAUACGAGAAGGCUGUACAUGAGGAUCACCCAUGUGUCCUACCGG	11.2 nM	21.6 nM	–	–
UAUAUAUAGUAAGGAUAUGUAUAUAUGUUAUAAACAGAAGGUACUGACAUGAGGAUCACCCAUGUUUUAGUGUGGGCAUGUAGA	66.2 nM	96 nM	–	–
UCUAUAUAGAUUCAUCAAUACAGUAAGGAUAUGAGAUACAUGAGGAUCACCCAUGUGCAUGUGGAUUAGAAGGUACAAUUAACU	60 nM	46.3 nM	–	–
UGUCGGAGCAGAGGAUAUUACAUGAGGAUCACCCAUGUAUGAACCAACAGCUGGAAACAGCAAUGUAAGAAGGCUGCUCCGACA	10.4 nM	131 nM	–	–
AAUUAUUUACAGAAGGAGUAAGAUUAUGUAUUACUAGGAUAUGUUCACAUGAGGAUCACCCAUGUACUAGUUGGUUUUUUAUGU	10.5 nM	17.1 nM	–	–
UGUCGGAGCAGAGGAUAUUACAUGAGGAUCACCCAUGUAUGAACCAAUAGCUGGAAACAGCAAUGUGAGAAGGCUGCUCCGACA	5.47 nM	52.3 nM	–	–
CCCGGGUUAGGAUAUUUGGGCCCGGGCGAACGCCCGGGCCCGGAGAAGGGACAUGAGGAUCACCCAUGUCCGGG	21.2 nM	19.2 nM	–	–
GUGGUACAUGAGGAUCACCCAUGUCAGGAUAUCGUGUGUUUUUUUUCGGCCGCGCGUGCGAGAAGGGACGUCUU	19.6 nM	19.4 nM	–	–
GGGCCGGUGGAGAAGGAGCUUGCAAAAUGCAUGCUAGGAUAUCCACAUGAGGAUCACCCAUGUGGGAAUAUCUGGUUUUCACAG	3.98 nM	5.05 nM	–	–
AAAAAGCGAGGAUAUGCAUAAGGACCCGGGAGGGAAAUCAAACAUGAGGAUCACCCAUGUAGAAGGCGCAAAAA	16.1 nM	23.3 nM	–	–
CGAGUUUUUGAGAAGGCAUAUUAUAUUAUACCACAUGUUUACAUGAGGAUCACCCAUGUUUCCUAUGAGGAUAUCAGAAUGUCG	9.34 nM	7.33 nM	–	–
GACAUGAGGAUCACCCAUGUACAGAUAGAGGAACUCUAAUUGAGAAGGGACUUGAAACAAUCAUGUCAGGAUAUCAGUGGCGAC	–	–	86.7 nM	41 nM
AUAAAACAUGAGGAUCACCCAUGUAAAAAUAUGGGAGGAUAUGCGAAAUAAAAUAAAUAAGCAGAAGGCCUAAAAA	–	–	50.4 nM	23.7 nM
AAGAAAGAGCGAGGAUAUGCGAUAAAAUAAUAAGCAGAAGGUGCAUAACAUGAGGAUCACCCAUGUUGUUGUCAUGUCAAGAUU	14.2 nM	18.2 nM	–	–
ACUAAACGAGGAUAUACUGACAGGCCUCAGGCAUACAUCAAACAUGAGGAUCACCCAUGUAGAAGGCGUAAACU	32.8 nM	32.8 nM	–	–
UGACUGAUAUAGAAGGGUAUGUGGGAAUUACAUGAGGAUCACCCAUGUUUUAUAGGAUAUGUAUAUAGAAUUUAAUCAAGUUUA	40.5 nM	37.1 nM	–	–

Sequence	apparent Kd [1]	apparent Kd [2]	apparent Kd [3]	apparent Kd [4]
GGUUUUGUGUAAGGAUAUGCAUCACUGAGAAAUUUAGUGAGGAAGAUCACAUGAGGAUCACCCAUGUAGAAGGUACACAUGUGG	57.9 nM	89.2 nM	–	–
CAGCCCUGAGGAUAUCCCUACUUGUACAUGAGGAUCACCCAUGUCCUCCUCCGGGCUUCGGGAGAAGGCAGGUCUC	15.8 nM	–	–	–
CUGAGCUGAGGAUAUACAUGAGGAUCACCCAUGUGAAGUAGCUUGCGUACAGGCAGAUGUAGAAGGCAGUUCGG	39.1 nM	179 nM	–	–
CGGCGCUGUCGAGAGGAUAUGCGGUGAUGGACAUGAGGAUCACCCAUGUUAGCGAUAGCAUCACGGUAGAAGGCUCUUACGCCUG	–	–	378 nM	174 nM
GGGCAACAUGAGGAUCACCCAUGUGAGGAUAUGGGCCCGGGCCCGAAAGGGCCCGGGCCCAGAAGGCACAGCCC	17.9 nM	17.1 nM	–	–
GGCGGGCGGGAGGAUAUUCGGGCUGUUUGGCUUGGAGAAGGCUCGACAUGAGGAUCACCCAUGUUUGGGUCGUC	18 nM	37.8 nM	–	–
CGAUGACAUAGUCAUCCGUAACGGACAUGAGGAUCACCCAUGUAGGAUAUGCUACUCAACGAGUAGCAGAAGGACAUGAGUCUU	38.3 nM	347 nM	–	–
GAUAUAGAGCAGGAUAUCUUAGAUAUGUAAUAAAGAGAAGGGCUCACAUGAGGAUCACCCAUGUGGUCCUAGAU	18.5 nM	113 nM	–	–
GCUAGUAUUGCAGGAUAUUGAGAAUAAUUAUUACAAGAAGGGCAUAACAUGAGGAUCACCCAUGUAUUCCUUAAUGAUACUAGC	6.31 nM	7.13 nM	–	–
AUAAAUCAUGUAGGAUAUGCGUGGCGAAGCUAUGCAGAAGGACAUGAGGAUCACCCAUGUCAUUCCGUCUGCGUACAGACGGAA	34.5 nM	308 nM	–	–
AUUUUACAUGAGGAUCACCCAUGUUUUGGCGGGUCAGGAUAUAGAUCGGAUGAGUUCUGUCUAGAAGGGACAUGUU	–	–	49.7 nM	29.6 nM
UGGUACUAGGGAGGAUAUGCGAAGAUACAUGAGGAUCACCCAUGUUUAAGAAUGCCGAGAGGCAACUAGAAGGCCCUAGUACCU	–	–	8.5 nM	5.38 nM
AACCGACAUGAGGAUCACCCAUGUCAGGAUAUGGACUGACACCGAAAGGGUGGCGGAACCAGAAGGGACUGGGC	36.3 nM	96.5 nM	–	–
AGGAGUAAAGGGAAUAACAUGAGGAUCACCCAUGUAUGGGAGAGAAGGCAGAUUGGAGGACGAUCUGAGGAUAUUUAAACUCUA	–	–	53.5 nM	20.1 nM
ACAUAAAUUCGAGGAUAUCGGUGAUAUAAUUUACGAGAAGGCGAUAAAAGUUAUAAACUUAUAGACAUGAGGAUCACCCAUGUA	–	–	31 nM	30.6 nM
GACUUGUUAGGAUAUCUUACAUUUGCAUCAUAGUAACCUUUGGAGAAGGGACAUGAGGAUCACCCAUGUUUGGA	40.1 nM	36.6 nM	–	–
UUUAAUCGAAACAUGAGGAUCACCCAUGUGUUGUAAUUAACAUAGGAUAUUUGUAUACUUUUGUAAGAGAAGGAUGAUAAUACU	–	–	22.4 nM	15.8 nM
UCGACCAGCGCCGCUCGAACAUGAGGAUCACCCAUGUACUCCAGAAGGCCGCCCAAGUACGGAGUGGAGGAUAUGGAGGUUCUC	–	–	39.5 nM	25.4 nM
CUUUUGUGAGGAUAUCAGUAGUAAAUAAAUAAAAUAACUACUGAGAAGGCACAUGAGGAUCACCCAUGUUCCUC	35.8 nM	223 nM	–	–
AAAAAAAAAACUCAGGAUAUAGAUCGUUGAACAUGAGGAUCACCCAUGUAGUGAAAAGCGAAAAACUAGAAGGGAGGAAAAAAAAA	–	–	28.9 nM	19.8 nM
UGUCCAUAGCAGAAGGACAUGAAUAAAUAUGAAAACAUGAGGAUCACCCAUGUAGGAUAUGCUAUGGACUAAGAGCGAAAGCUC	7.68 nM	49.3 nM	–	–
